As a reminder, the IC50 is the concentration at which inhibition is half-maximal.

Calls of active or inactive are those of the source. The rule behind the calls is not given here.

From ChEMBL document CHEMBL4823270, “A first-in-class anticancer dual HDAC2/FAK inhibitors bearing hydroxamates/benzamides capped by pyridinyl-1,2,4-triazoles” (Eur J Med Chem, 2021) come the findings set out here.

One test has as its system K562. Briefly: Growth inhibition of human K562 cells at 10 uM incubated for 24 hrs by MTT assay relative to control. To be noted: read-out: GI. The test is classed as functional. Summed up: (§1)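 Cells seeded at 1 × 10^4 per well, cultured overnight, then exposed to 10 μM compound or DMSO (negative control) for 24 h. After a PBS wash, MTT (2 mg/ml) was added for 4 h at 37°C and formazan dissolved in DMSO. OD read at 570 nm. Growth inhibition = 1 − (OD treated/OD control); at least three independent experiments.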
(Tetrazolium assays rely on reduction of a dye to a coloured formazan, in cell work by metabolically active cells.)

The test system of test [1] is CAKI-1. Briefly: Induction of apoptosis in human CAKI-1 cells at 1.5 uM measured after 24 hrs by Annexin-V/propidium iodide staining based flow cytometry relative to control. The test is classed as functional. The procedure, abridged:
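Cells in supplemented medium with 10% FBS at 37 °C, 5% CO2, exposed to 0.75 or 1.5 μM compound, or DMSO as negative control, for 24 h. Apoptosis assessed by annexin V/PI staining per kit instructions, then flow cytometry; apoptotic cell percentage quantified against control.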
Background: Flow cytometry measures light scatter and fluorescence of single cells or particles in a stream.

Test [2] has as its target T1, Histone deacetylase 2 (Homo sapiens, UniProt Q92769). In words: Inhibition of human full-length recombinant HDAC2 preincubated for 5 mins followed by HDAC substrate addition and further incubated for 45 mins by fluorescence microplate reader assay.
Test [3] has as its system A498. In words: Growth inhibition of human A498 cells at 10 uM incubated for 24 hrs by MTT assay relative to control. The test is classed as functional. Conditions: read-out: GI. Summed up: as §1
Another test concerns the target T2, Histone deacetylase 8 (Homo sapiens, UniProt Q9BY41).
T2 sequence (Q9BY41 whole entry): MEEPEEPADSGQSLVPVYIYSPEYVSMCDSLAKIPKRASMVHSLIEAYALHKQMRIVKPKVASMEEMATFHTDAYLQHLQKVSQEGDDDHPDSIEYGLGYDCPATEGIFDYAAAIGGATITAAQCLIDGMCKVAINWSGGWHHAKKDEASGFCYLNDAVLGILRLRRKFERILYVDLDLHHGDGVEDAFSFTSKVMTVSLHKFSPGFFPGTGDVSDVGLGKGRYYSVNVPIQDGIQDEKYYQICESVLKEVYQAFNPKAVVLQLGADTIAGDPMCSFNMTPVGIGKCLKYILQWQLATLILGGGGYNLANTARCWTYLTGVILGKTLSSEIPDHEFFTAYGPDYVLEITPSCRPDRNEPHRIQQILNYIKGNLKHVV
Briefly: Inhibition of human full-length recombinant C-terminal His-tagged HDAC8 expressed in baculovirus infected Sf9 insect cells preincubated for 5 mins followed by HDAC substrate addition and further incubated for 45 mins by fluorescence microplate reader assay.

Test [4] has as its system A498. Briefly: Induction of apoptosis in human A498 cells assessed as activation of caspase-9 measured after 24 hrs by ELISA relative to control. The test is classed as functional. For orientation: An ELISA detects its analyte on a solid surface through an enzyme-linked reagent.
In test [5] the test system is A498. In words: Induction of cell cycle arrest in human A498 cells assessed as decrease in cell population at G1 phase at 1.5 uM incubated for 24 hrs by propidium iodide based flow cytometry analysis. It is filed as functional. The procedure, abridged: (§2)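 Cells at 1 × 10^5/mL treated with 0.75 or 1.5 μM compound or DMSO (negative control) for 24 h, harvested and washed in PBS. Fixed by dropwise ice-cold 80% ethanol with vortexing, held overnight, washed twice, PI-stained 20 min in the dark. Phase distribution read by flow cytometry.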

The target of another test is Histone deacetylase 3 (Homo sapiens, UniProt O15379). Briefly: Inhibition of human full-length recombinant HDAC3 preincubated for 5 mins followed by HDAC substrate addition and further incubated for 45 mins by fluorescence microplate reader assay.
Chain of Histone deacetylase 3 (O15379 whole entry): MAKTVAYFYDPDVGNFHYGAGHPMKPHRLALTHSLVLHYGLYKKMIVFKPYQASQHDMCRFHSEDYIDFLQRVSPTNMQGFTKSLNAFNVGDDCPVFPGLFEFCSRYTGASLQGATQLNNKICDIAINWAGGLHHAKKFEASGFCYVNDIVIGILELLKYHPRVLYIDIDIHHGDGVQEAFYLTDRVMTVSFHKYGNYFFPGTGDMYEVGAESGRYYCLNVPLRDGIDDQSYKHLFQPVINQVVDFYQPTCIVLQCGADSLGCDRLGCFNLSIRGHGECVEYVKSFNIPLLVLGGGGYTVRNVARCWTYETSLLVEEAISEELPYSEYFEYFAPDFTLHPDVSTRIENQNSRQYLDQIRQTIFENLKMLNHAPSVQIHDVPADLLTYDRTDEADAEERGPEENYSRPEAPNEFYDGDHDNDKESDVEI
The target in test [6] is T3, Focal adhesion kinase 1 (Homo sapiens, UniProt Q05397). In words: Inhibition of FAK in human A498 cells assessed as reduction in FAK phosphorylation pretreated for 12 weeks followed by treatment for last 24 hrs by Western blot analysis. Conditions: time 85.0 day. It is filed as cell-based.
Target sequence in this assay (Q05397 2-1052 limits assumed): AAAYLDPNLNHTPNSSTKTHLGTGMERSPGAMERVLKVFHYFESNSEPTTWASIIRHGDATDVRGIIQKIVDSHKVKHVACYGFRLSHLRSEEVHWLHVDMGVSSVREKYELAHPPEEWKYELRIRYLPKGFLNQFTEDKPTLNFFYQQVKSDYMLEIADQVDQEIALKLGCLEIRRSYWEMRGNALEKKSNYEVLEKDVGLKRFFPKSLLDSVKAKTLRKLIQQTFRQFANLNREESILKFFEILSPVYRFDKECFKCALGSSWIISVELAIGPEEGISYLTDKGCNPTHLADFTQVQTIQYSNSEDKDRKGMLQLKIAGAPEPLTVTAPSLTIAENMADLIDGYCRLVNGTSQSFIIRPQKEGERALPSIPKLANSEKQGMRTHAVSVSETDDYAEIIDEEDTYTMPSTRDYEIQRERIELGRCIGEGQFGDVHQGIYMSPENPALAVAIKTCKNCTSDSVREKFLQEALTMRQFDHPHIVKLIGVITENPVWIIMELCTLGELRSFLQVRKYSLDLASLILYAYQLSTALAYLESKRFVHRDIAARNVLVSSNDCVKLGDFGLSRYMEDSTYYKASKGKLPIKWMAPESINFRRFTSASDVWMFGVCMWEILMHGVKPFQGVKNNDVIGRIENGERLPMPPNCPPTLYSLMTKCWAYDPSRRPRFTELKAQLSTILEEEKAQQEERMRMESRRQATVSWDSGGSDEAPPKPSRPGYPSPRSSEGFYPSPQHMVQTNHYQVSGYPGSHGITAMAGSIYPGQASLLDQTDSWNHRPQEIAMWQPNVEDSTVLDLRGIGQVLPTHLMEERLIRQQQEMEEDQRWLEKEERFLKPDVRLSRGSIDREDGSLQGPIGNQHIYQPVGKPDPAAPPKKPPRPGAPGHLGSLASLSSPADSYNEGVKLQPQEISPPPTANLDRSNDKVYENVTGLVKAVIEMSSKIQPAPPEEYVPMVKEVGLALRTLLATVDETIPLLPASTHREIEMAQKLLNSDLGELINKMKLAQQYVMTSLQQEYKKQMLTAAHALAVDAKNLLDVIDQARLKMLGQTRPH
Test [7] concerns the target T1, Histone deacetylase 2. In words: Inhibition of HDAC2 in human CAKI-1 cells assessed as reduction in HDAC2 expression by Western blot analysis. The test is classed as cell-based. The procedure, abridged: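 40 μg protein (Bradford) resolved by SDS-PAGE, transferred to PVDF, blocked 1 h in milk or BSA. Primary antibody overnight, HRP secondary 1 h, ECL detection; β-actin as loading control.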

Test [8] concerns the target T3, Focal adhesion kinase 1. In words: Inhibition of FAK (unknown origin) by FRET-based Z'-Lyte assay. The procedure, abridged: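 Recombinant FAK kinase activity measured with the FRET-based Z'-LYTE format; the same platform was used for a kinase panel (FAK, FLT, FRK, IGF-1R, BTK). IC50 values determined.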
Target sequence in this assay (Q05397 whole entry): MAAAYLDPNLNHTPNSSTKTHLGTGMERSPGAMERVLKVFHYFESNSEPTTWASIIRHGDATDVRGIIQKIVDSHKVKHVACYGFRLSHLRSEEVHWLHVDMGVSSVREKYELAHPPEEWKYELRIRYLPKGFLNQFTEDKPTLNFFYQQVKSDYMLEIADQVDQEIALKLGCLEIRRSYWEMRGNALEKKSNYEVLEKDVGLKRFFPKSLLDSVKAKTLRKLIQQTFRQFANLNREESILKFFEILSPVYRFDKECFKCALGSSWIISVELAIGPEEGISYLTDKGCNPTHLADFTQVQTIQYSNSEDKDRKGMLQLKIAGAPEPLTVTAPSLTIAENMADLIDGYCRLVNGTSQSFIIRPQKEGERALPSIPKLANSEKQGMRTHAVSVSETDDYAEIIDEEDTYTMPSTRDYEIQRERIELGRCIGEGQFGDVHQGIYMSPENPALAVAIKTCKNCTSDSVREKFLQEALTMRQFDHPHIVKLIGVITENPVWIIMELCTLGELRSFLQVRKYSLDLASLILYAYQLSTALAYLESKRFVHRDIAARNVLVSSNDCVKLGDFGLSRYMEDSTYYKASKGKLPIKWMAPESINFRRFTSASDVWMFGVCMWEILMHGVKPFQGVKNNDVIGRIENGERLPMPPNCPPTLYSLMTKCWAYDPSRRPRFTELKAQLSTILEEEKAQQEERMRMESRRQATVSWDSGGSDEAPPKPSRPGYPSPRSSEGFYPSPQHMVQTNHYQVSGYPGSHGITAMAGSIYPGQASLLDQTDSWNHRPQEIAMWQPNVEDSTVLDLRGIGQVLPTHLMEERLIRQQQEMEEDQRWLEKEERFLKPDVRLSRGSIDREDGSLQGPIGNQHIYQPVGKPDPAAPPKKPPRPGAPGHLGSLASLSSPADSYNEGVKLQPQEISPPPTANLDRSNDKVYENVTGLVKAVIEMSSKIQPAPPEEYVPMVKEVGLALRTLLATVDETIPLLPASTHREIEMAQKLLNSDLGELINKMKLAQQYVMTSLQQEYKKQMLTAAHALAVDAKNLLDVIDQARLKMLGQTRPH
Test [9] has as its system CAKI-1. Briefly: Induction of cell cycle arrest in human CAKI-1 cells assessed as accumulation at G2/M phase incubated for 24 hrs by propidium iodide based flow cytometry analysis (reference value: 5.5 %). The test is classed as functional. The procedure, abridged: as §2

T1 sequence (Q92769 whole entry): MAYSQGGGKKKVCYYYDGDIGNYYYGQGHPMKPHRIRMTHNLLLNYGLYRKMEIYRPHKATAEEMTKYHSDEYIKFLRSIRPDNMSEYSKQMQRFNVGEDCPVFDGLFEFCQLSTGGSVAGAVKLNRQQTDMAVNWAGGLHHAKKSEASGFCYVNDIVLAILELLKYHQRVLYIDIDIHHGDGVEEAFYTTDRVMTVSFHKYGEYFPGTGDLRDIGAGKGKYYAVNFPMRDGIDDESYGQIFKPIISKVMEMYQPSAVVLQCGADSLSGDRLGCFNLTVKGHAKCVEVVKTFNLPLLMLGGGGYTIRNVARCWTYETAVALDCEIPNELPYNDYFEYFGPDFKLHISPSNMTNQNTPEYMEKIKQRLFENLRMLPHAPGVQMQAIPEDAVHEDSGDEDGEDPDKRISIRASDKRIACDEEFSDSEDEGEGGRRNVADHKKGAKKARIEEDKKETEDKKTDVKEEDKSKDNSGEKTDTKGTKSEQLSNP

For the compound `Cn1c(SCCCCCC(=O)NO)nnc1-c1ccncc1`, the results for the inhibition of growth at 10 µM with K562 and in the test on A498 [3] were 40.1% and 99.8%, respectively. Also, the Activity in the test with CAKI-1 [1] worked out at 37%; in the test on CAKI-1 [9], 35%. In addition, the IC50 was found to be 90 nM at Histone deacetylase 2 [2], 7100 nM at Histone deacetylase 8, 3410 nM on Histone deacetylase 3 and 12.6 nM against Focal adhesion kinase 1 [8]. Further, the “fold change (FC)” value in the test on A498 [4] is on record as 6. In addition, the result with A498 [5] was Active. Moreover, the inhibition result at Focal adhesion kinase 1 [6] and on Histone deacetylase 2 [7] was “Active” throughout.
